13 molecules from publication PMC7237122 (OncoTargets and therapy, 2020) can be followed below.

Data set [1] relates to ALT and AST. The experiment in a line: H22-tumor-bearing mice: liver function. The note with it: blood of H22-tumor-bearing mice, compared with model group. In kind it is in vivo. A digest of the protocol: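 H22 ascites cells were injected into male Kunming mice; tumors of 100~150 mm3 at 7 days were randomised (10~12/group) against saline model and uninoculated normal groups. Test agents were given daily for 8 days (ip 100 mg/kg; po 400 or 720 mg/kg). After a 16 h fast, blood was taken from the eyes for ALT and AST. Mean ± standard error; ANOVA.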

In data set [2] the test system is H22-tumor-bearing mice. The experiment in a line: H22-tumor-bearing mice: tumor size, tumor weight, HE staining. In kind it is in vivo. To be noted: for tumor inhibition rate (TIR), tumor weight: 5-Fu ip 200 mg/kg twice a week, SOLB ip 100 mg/kg once daily, 8 days; for tumor size: H22-tumor-bearing mice, compared with model group. The method, boiled down: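 In H22-inoculated male Kunming mice (tumors 100~150 mm3, randomised 10~12/group), treatment ran 8 days (daily test agents; 5-Fu twice weekly). Tumor size was measured by Vernier calipers. Tumors were excised after a 16 h fast and ether euthanasia. Inhibition rate was taken from mean tumor indices of drug versus model groups. Tissue was fixed overnight in 4% buffered paraformaldehyde for HE. Mean ± standard error; ANOVA.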

Data set [3] concerns H22-tumor-bearing mice. The experiment in a line: H22-tumor-bearing mice: tolerability. In kind it is in vivo. The note with it: for mice analyzed / mice in group: 5-Fu ip 200 mg/kg twice a week, SOLB ip 100 mg/kg once daily, 8 days. The method, boiled down:
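Animals bearing 7-day H22 tumors (male Kunming, 10~12/group) were treated once daily 09:00–10:00 for 8 days (test agents ip or po); 5-Fu ip 200 mg/kg was given twice weekly. Appearance and behaviour were observed, and diarrhea, irritation and emaciation were recorded. Body weight was followed over therapy. Liver was fixed overnight in 4% buffered paraformaldehyde for HE.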

Data set [4] has as its system JAK2, Tyr705-p-STAT3, Ser725-p-STAT3. The data set is described as follows: H22-tumor-bearing mice: Western blotting of tumor tissue. In kind it is in vivo. To be noted: compared with model group. For orientation: In western blotting, separated proteins are transferred to a membrane and probed.
Data set [5] concerns IL-6. The data set is described as follows: H22-tumor-bearing mice: IL-6 ELISA of serum and tumor. In kind it is in vivo. The note with it: for IL-6 concentration, tumor ELISA: tumor tissue, compared with model group. A digest of the protocol: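 Male Kunming mice (20~22 g) bearing H22 tumors (100~150 mm3 at day 7, 10~12/group) were dosed 8 days: test agents ip 100 mg/kg or po 400/720 mg/kg daily, or 5-Fu ip 200 mg/kg twice weekly. Mice were fasted 16 h and ether-euthanised. IL-6 was measured by ELISA in eye-collected blood and in liquid-nitrogen-frozen tumor tissue. Mean ± standard error; ANOVA.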
A general note: In an ELISA, binding on a coated surface is turned into a signal by an enzyme label.

The subject of data set [6] is SMMC-7721 cells. The data set is described as follows: MTT analysis of SMMC-7721 cells. Format: cell-based. A digest of the protocol: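 SMMC-7721 cells (Shanghai Institute of Cell Biology) were incubated with test extract or compounds, and growth was read by MTT. Mean ± standard error; ANOVA, P<0.05.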
The test system of data set [7] is SMMC-7721 cells. The experiment in a line: Hochest apoptosis test in SMMC-7721 cells. The note with it: concentration not given. In kind it is cell-based. The method, boiled down: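 Apoptosis in SMMC-7721 cells exposed to test extract or compounds was assessed by Hoechst staining per kit instructions. Mean ± standard error; ANOVA.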

For `O=c1[nH]cc(F)c(=O)[nH]1` [5-Fu, 5-fluorouracil], in data set [1], the “liver function: ALT and AST levels” value was “the best”. Further, in data set [2], the “tumor inhibition rate (TIR), tumor weight” value amounted to 91.94% and the tumor size result is recorded as “the smallest”. The “HE staining of tumor tissue” value in data set [2] (chromatin condensation and nuclear shrinkage, compared to model group) is reported as “good”. The “mice analyzed / mice in group” value in data set [3] was 10/12. Moreover, in data set [3] (therapeutic period), the “appearance and behavior (adverse reactions)” value was “diarrhea and alopecia, their appetite was poor”; the weights of mice result is “steadily increased during the therapeutic period except in the 5-Fu group”. Besides, in data set [4], the “protein expressions of JAK2, Tyr705-p-STAT3, Ser725-p-STAT3 (Western)” value was “could inhibit protein expressions of JAK2, Tyr705-p-STAT3, and Ser725-p-STAT3”. Further, in data set [5], the “IL-6 concentration, serum ELISA” value was “increasing not decreasing IL-6” and the “IL-6 concentration, tumor ELISA” value is “higher than the model group”.

For the molecule `O=C(/C=C/c1ccc(O)cc1)CC(=O)/C=C/c1ccc(O)cc1` [BIS, bisdemethoxycurcumin], the “growth of SMMC-7721 cells (MTT)” value in data set [6] is reported as “could inhibit the growth of SMMC-7721 cells in a dose-dependent manner”.

Consider `O=C(O)/C=C/c1ccc(O)c(O)c1` [CAF, caffeic acid], for which, in data set [6], the “growth of SMMC-7721 cells (MTT)” value is “no obvious effects”.

With `OC[C@H]1O[C@@H](O[C@@H]2OC=C[C@H]3[C@H](O)[C@@H]4O[C@]4(CO)[C@@H]23)[C@H](O)[C@@H](O)[C@@H]1O` [CAT, catalpol], the “growth of SMMC-7721 cells (MTT)” value in data set [6] was “no obvious effects”.

In the case of `O=C(/C=C/c1ccc(O)c(O)c1)O[C@@H]1C[C@](O)(C(=O)O)C[C@@H](O)[C@H]1O` [CHL, chlorogenic acid], the “growth of SMMC-7721 cells (MTT)” value in data set [6] is “no obvious effects”.

For `COc1cc(/C=C/C(=O)CC(=O)/C=C/c2ccc(O)c(OC)c2)ccc1O` [CUR, curcumin], the “growth of SMMC-7721 cells (MTT)” value in data set [6] is on record as “could inhibit the growth of SMMC-7721 cells in a dose-dependent manner”.

Consider `O=C1C[C@@H](c2ccc(O[C@@H]3O[C@H](CO)[C@@H](O)[C@H](O)[C@H]3O)cc2)Oc2cc(O)ccc21` [LIQ, liquiritin], for which, in data set [6], the “growth of SMMC-7721 cells (MTT)” value is “no obvious effects”.

In the case of `COc1cc2c(c(OC)c1OC)-c1c(cc3c(c1OC)OCO3)CC(C)C(C)C2` (stereo not shown) [SCHB, schisandrin B], the “growth of SMMC-7721 cells (MTT)” value in data set [6] was “could inhibit the growth of SMMC-7721 cells in a dose-dependent manner”.

For `COc1cc2c(c(OC)c1OC)-c1c(cc3c(c1OC)OCO3)C[C@H](C)[C@@](C)(O)C2` [SOLB, schisandrol B], the “liver function: ALT and AST levels” value in data set [1] is “effective”. In data set [2], the “tumor inhibition rate (TIR), tumor weight” value is listed as 34.98% and the tumor size entry is “effective but not better than 5-Fu”. In data set [6], the “growth of SMMC-7721 cells (MTT)” value is recorded as “could inhibit the growth of SMMC-7721 cells in a dose-dependent manner”. Further, in data set [7], the “effect on apoptosis (Hochest), pure compounds” value (from here on “effect on apoptosis (Hochest)”) is “an active ingredient of DWYG extract”. For the same molecule, the “mice analyzed / mice in group” value in data set [3] was 12/12. Besides, the “protein expressions of JAK2, Tyr705-p-STAT3, Ser725-p-STAT3 (Western)” value in data set [4] was “could inhibit protein expressions of JAK2, Tyr705-p-STAT3, and Ser725-p-STAT3”. Also, in data set [5], the “IL-6 concentration, serum ELISA” value was “less than 5-Fu but more than DWYG extract” and the “IL-6 concentration, tumor ELISA” value is reported as “less than in the model group”.

Regarding demethoxycurcumin, in data set [6], the “growth of SMMC-7721 cells (MTT)” value is listed as “could inhibit the growth of SMMC-7721 cells in a dose-dependent manner”.

Take deoxyschizandrin: the “growth of SMMC-7721 cells (MTT)” value in data set [6] is listed as “could inhibit the growth of SMMC-7721 cells in a dose-dependent manner”. In addition, in data set [7], the “effect on apoptosis (Hochest)” value was “not good”.

schisandrol A [SOLA]: in data set [7], the “effect on apoptosis (Hochest)” value is on record as “not good”.

Consider schisantherin A [SINA], for which the “growth of SMMC-7721 cells (MTT)” value in data set [6] was “could inhibit the growth of SMMC-7721 cells in a dose-dependent manner”.
